Reference: ChEMBL document CHEMBL1135850, “P1 Phenethyl peptide boronic acid inhibitors of HCV NS3 protease” (Bioorg Med Chem Lett, 2002)
Peptide text beside a SMILES is read from it. * marks the point of attachment. X5 = Cc1ccc(CC[C@H](N*)B2O[C@@H]3C[C@@H]4C[C@@H](C4(C)C)[C@]3(C)O2)c(C)c1; X7 = Cc1ccc(C)c(CC[C@H](N*)B2O[C@@H]3C[C@@H]4C[C@@H](C4(C)C)[C@]3(C)O2)c1; X2 = Cc1ccccc1CC[C@H](N*)B1O[C@@H]2C[C@@H]3C[C@@H](C3(C)C)[C@]2(C)O1

What follows are compounds tested against T1, Neutrophil elastase (Homo sapiens, UniProt P08246) (assay: Inhibitory concentration against Human leukocyte Elastase).
T1 sequence (P08246 whole entry): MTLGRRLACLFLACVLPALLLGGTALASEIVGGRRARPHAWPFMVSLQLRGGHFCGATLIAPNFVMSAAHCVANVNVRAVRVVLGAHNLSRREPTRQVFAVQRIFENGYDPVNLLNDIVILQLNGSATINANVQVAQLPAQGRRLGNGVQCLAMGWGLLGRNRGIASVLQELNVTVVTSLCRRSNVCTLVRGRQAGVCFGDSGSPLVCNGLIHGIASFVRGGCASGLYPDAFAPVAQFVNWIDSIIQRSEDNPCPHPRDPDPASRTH
Outline: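 Human neutrophil elastase (stock 1 mg/mL in PBS with 10% glycerol) with MeO-Suc-Ala-Ala-Pro-Val-p-nitroanilide substrate in PBS at room temperature, DMSO ≤2%. Inhibitors were tested as pinanediol esters. Substrate hydrolysis was followed at 405 nm to derive kinetic parameters.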

Row | Structure (SMILES) | IC50 [nM]
1 | CC(C)[C@H](NC(=O)[C@H](CCC(=O)O)NC(=O)[C@@H](N)CC(=O)O)C(=O)N[C@H](C(=O)N1CCC[C@@H]1C(=O)N[C@@H](CCc1ccc(C(F)(F)F)cc1)B1O[C@@H]2C[C@@H]3C[C@@H](C3(C)C)[C@]2(C)O1)C(C)C | 1800
2 | CC(C)[C@H](NC(=O)[C@H](CCC(=O)O)NC(=O)[C@@H](N)CC(=O)O)C(=O)N[C@H](C(=O)N1CCC[C@@H]1C(=O)N[C@@H](CCc1ccccc1)B1O[C@@H]2C[C@@H]3C[C@@H](C3(C)C)[C@]2(C)O1)C(C)C | 3500
3 | CC(C)[C@H](NC(=O)[C@H](CCC(=O)O)NC(=O)[C@@H](N)CC(=O)O)C(=O)N[C@H](C(=O)N1CCC[C@@H]1C(=O)N[C@@H](CCc1ccc(-c2ccccc2)cc1)B1O[C@@H]2C[C@@H]3C[C@@H](C3(C)C)[C@]2(C)O1)C(C)C | 900
4 | Cc1cccc(CC[C@H](NC(=O)[C@H]2CCCN2C(=O)[C@@H](NC(=O)[C@@H](NC(=O)[C@H](CCC(=O)O)NC(=O)[C@@H](N)CC(=O)O)C(C)C)C(C)C)B2O[C@@H]3C[C@@H]4C[C@@H](C4(C)C)[C@]3(C)O2)c1 | 5700
5 | CC(C)[C@H](NC(=O)[C@H](CCC(=O)O)NC(=O)[C@@H](N)CC(=O)O)C(=O)N[C@H](C(=O)N1CCC[C@@H]1C(=O)N[C@@H](CCc1ccc(Br)cc1)B1O[C@@H]2C[C@@H]3C[C@@H](C3(C)C)[C@]2(C)O1)C(C)C | 1600

Other lines, results leading:

Row | IC50 [nM] | Structure (SMILES)
6 | 900 | CC(C)[C@H](NC(=O)[C@H](CCC(=O)O)NC(=O)[C@@H](N)CC(=O)O)C(=O)N[C@H](C(=O)N1CCC[C@@H]1C(=O)N[C@@H](CCc1ccc(O)cc1)B1O[C@@H]2C[C@@H]3C[C@@H](C3(C)C)[C@]2(C)O1)C(C)C
7 | 800 | CC(C)[C@H](NC(=O)[C@H](CCC(=O)O)NC(=O)[C@@H](N)CC(=O)O)C(=O)N[C@H](C(=O)N1CCC[C@@H]1C(=O)N[C@@H](CCc1ccc(F)cc1)B1O[C@@H]2C[C@@H]3C[C@@H](C3(C)C)[C@]2(C)O1)C(C)C
8 | 560 | COc1ccc(CC[C@H](NC(=O)[C@H]2CCCN2C(=O)[C@@H](NC(=O)[C@@H](NC(=O)[C@H](CCC(=O)O)NC(=O)[C@@H](N)CC(=O)O)C(C)C)C(C)C)B2O[C@@H]3C[C@@H]4C[C@@H](C4(C)C)[C@]3(C)O2)cc1
9 | 450 | CC(C)c1ccc(CC[C@H](NC(=O)[C@H]2CCCN2C(=O)[C@@H](NC(=O)[C@@H](NC(=O)[C@H](CCC(=O)O)NC(=O)[C@@H](N)CC(=O)O)C(C)C)C(C)C)B2O[C@@H]3C[C@@H]4C[C@@H](C4(C)C)[C@]3(C)O2)cc1
10 | 400 | CC(C)[C@H](NC(=O)[C@H](CCC(=O)O)NC(=O)[C@@H](N)CC(=O)O)C(=O)N[C@H](C(=O)N1CCC[C@@H]1C(=O)N[C@@H](CCCCc1ccccc1)B1O[C@@H]2C[C@@H]3C[C@@H](C3(C)C)[C@]2(C)O1)C(C)C
11 | 340 | CC(C)[C@H](NC(=O)[C@H](CCC(=O)O)NC(=O)[C@@H](N)CC(=O)O)C(=O)N[C@H](C(=O)N1CCC[C@@H]1C(=O)N[C@@H](CCc1ccc(C(C)(C)C)cc1)B1O[C@@H]2C[C@@H]3C[C@@H](C3(C)C)[C@]2(C)O1)C(C)C
12 | 220 | CC(C)[C@H](NC(=O)[C@H](CCC(=O)O)NC(=O)[C@@H](N)CC(=O)O)C(=O)N[C@H](C(=O)N1CCC[C@@H]1C(=O)N[C@@H](CCc1ccc(Oc2ccccc2)cc1)B1O[C@@H]2C[C@@H]3C[C@@H](C3(C)C)[C@]2(C)O1)C(C)C

Each compound was assayed against NS3 (Hepatitis C virus, UniProt A3EZJ3) (assay: Inhibitory concentration against Hepatitis C virus NS3 protease).
Set-up: species or system Hepacivirus hominis
Outline: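 Continuous fluorescence assay with 4 nM NS3 protease plus NS4A cofactor peptide, in 50 mM Tris pH 7.0, 5 mM DTT, 50% glycerol, 2% CHAPS. Serially diluted inhibitors, given as boronic acid pinanediol esters, were preincubated with enzyme for 15 min. The reaction was started with the FRET ester substrate Ac-DED(EDANS)EEAbuψ[COO]ASK(DABCYL)-NH2 at ambient temperature and read at excitation 360 nm, emission 530 nm.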

Row | IC50 [nM] | Structure (SMILES)
13 | 820 | Cc1ccccc1CC[C@H](NC(=O)[C@@H]1CCCN1C(=O)[C@@H](NC(=O)[C@@H](NC(=O)[C@H](CCC(=O)O)NC(=O)[C@@H](N)CC(=O)O)C(C)C)C(C)C)B1O[C@@H]2C[C@@H]3C[C@@H](C3(C)C)[C@]2(C)O1 (H-DEVVP-X2)
14 | 530 | Cc1ccc(CC[C@H](NC(=O)[C@@H]2CCCN2C(=O)[C@@H](NC(=O)[C@@H](NC(=O)[C@H](CCC(=O)O)NC(=O)[C@@H](N)CC(=O)O)C(C)C)C(C)C)B2O[C@@H]3C[C@@H]4C[C@@H](C4(C)C)[C@]3(C)O2)c(C)c1 (H-DEVVP-X5)
15 | 1000 | Cc1ccc(C)c(CC[C@H](NC(=O)[C@@H]2CCCN2C(=O)[C@@H](NC(=O)[C@@H](NC(=O)[C@H](CCC(=O)O)NC(=O)[C@@H](N)CC(=O)O)C(C)C)C(C)C)B2O[C@@H]3C[C@@H]4C[C@@H](C4(C)C)[C@]3(C)O2)c1 (H-DEVVP-X7)
